pEC50: −log10 of the molar value. Calls of active or inactive are those of the source. No cut-off for these calls is given here.
Experiments:
[1] = test system: Respiratory syncytial virus; experiment: Antiviral activity against RSV; type: functional, organism-based
[2] = test system: Human immunodeficiency virus 1; experiment: Antiviral activity against HIV1 in MT4 cells by plaque reduction assay; type: functional, organism-based; settings: Human immunodeficiency virus 1, MT4
Coxsackievirus B2 = experiment: Antiviral activity against CVB2 in Vero 76 cells after 3 days by plaque reduction assay; type: functional, organism-based; settings: Enterovirus B, 72 h
Procedure, shortened: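 Vero 76 cells seeded 2×10^5 cells/well, confluent overnight; infected to give 50-100 PFU/well; unadsorbed virus removed, then DMEM with 1% inactivated FCS and 0.75% methyl cellulose ± serial dilutions added. After 3 days at 37 °C, fixed and stained with 50% ethanol/0.8% crystal violet in PBS; plaques counted; EC50 by linear regression.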

Reovirus sp. = experiment: Antiviral activity against Reovirus; type: functional, organism-based
[3] = Cytotoxicity against Vero 76 cells after 48 to 120 hrs by MTT method; type: cell-based; settings: chlorocebus sabaeus
[4] = test system: Bovine viral diarrhea virus 1; experiment: Antiviral activity against BVDV in MDBK cells assessed as inhibition of virus-induced cytopathogenicity after 2 to 3 days by MTT method; type: functional, organism-based; settings: Bovine viral diarrhea virus isolates and strains
Procedure, shortened: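 MDBK cells seeded 2.5×10^4 cells/well, grown overnight to confluence at 37 °C, 5% CO2; infected at moi 0.01 in serum-free medium; after 1 h, MEM Earle's with 1% inactivated FCS ± serial compound dilutions (DMSO stock diluted in medium) added. Viability read by MTT after 2-3 days at 37 °C; EC50 = 50% protection from cytopathogenicity; mean of three determinations.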

[5] = Cytotoxicity against MDBK cells after 48 to 120 hrs by MTT method; type: cell-based, Bos taurus; settings: cattle
Procedure, shortened: (§1)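 Cells placed in maintenance medium at initial 1×10^6 (BHK) or 6×10^5 (MDBK) cells/mL, with or without serial compound dilutions, run in parallel with antiviral tests. Viability by MTT after 48–120 h at 37 °C, humidified 5% CO2; CC50 = concentration reducing mock-infected cell viability by 50%; mean of three determinations.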

Enterovirus C = experiment: Antiviral activity against Poliovirus Sb1 in Vero 76 cells after 2 days by plaque reduction assay; type: functional, organism-based; settings: 48 h
Procedure, shortened: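 Vero 76 monolayers (2×10^5 cells/well, grown overnight) infected with Sabin strain at 50-100 PFU/well. Unabsorbed virus removed, then DMEM with 1% inactivated FCS and 0.75% methyl cellulose added, with or without serial compound dilutions (100 mM DMSO stock diluted in medium). Held 2 days at 37 °C, then fixed and stained with ethanol/crystal violet and plaques counted. EC50 (50% plaque reduction) by linear regression; mean of three determinations.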

[6] = test system: Vesicular stomatitis virus; experiment: Antiviral activity against VSV; type: functional, organism-based
Yellow fever virus = experiment: Antiviral activity against YFV in BHK1 cells assessed as inhibition of virus-induced cytopathogenicity after 2 to 3 days by MTT method; type: functional, organism-based
[7] = Cytotoxicity against BHK1 cells after 48 to 120 hrs by MTT method; type: cell-based, Mesocricetus auratus; settings: hamster; procedure, shortened: as §1
[8] = Cytotoxicity against human MT4 cells after 96 hrs by MTT method; type: cell-based
Procedure, shortened: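 Exponentially growing MT-4 cells (CD4+ T-cells carrying integrated HTLV-1) seeded at 1×10^5 cells/mL in RPMI-1640 with 10% FCS, penicillin and streptomycin, with or without serial compound dilutions; 96 h at 37 °C, humidified 5% CO2. Viability by MTT; value = concentration reducing proliferation by 50%, untreated controls undergoing at least three rounds of multiplication.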

SMILES | Activity [1] | pEC50 [2] | pEC50 (Coxsackievirus B2) | Activity (Reovirus sp.) | CC50 [3] | pEC50 [4] | CC50 [5] | pEC50 (Enterovirus C) | Activity [6] | pEC50 (Yellow fever virus) | CC50 [7] | CC50 at 96 h [8]
O=c1cc[nH]c2c(Cl)c(Cl)c3ncccc3c12 | inactive | < 4.33 | < 4.10 | inactive | 80 µM | 4.80 | > 100 µM | < 4.10 | inactive | < 4.00 | > 100 µM | 47 µM
O=C(O)c1c[nH]c2c(Cl)c(Cl)c3ncccc3c2c1=O | inactive | < 4.00 | < 4.00 | inactive | 100 µM | < 4.00 | > 100 µM | 4.07 | inactive | < 4.64 | 23 µM | > 100 µM
CC(=O)Nc1ccnc2c(Cl)c(Cl)c3ncccc3c12 | inactive | < 4.89 | 5.70 | inactive | 50 µM | 4.66 | 32 µM | 4.68 | inactive | < 4.74 | 18 µM | 13 µM
CCOc1ccnc2ccc3ncccc3c12 | inactive | < 4.25 | 5.30 | inactive | 80 µM | 5.22 | 64 µM | 4.77 | inactive | < 4.46 | 35 µM | 56 µM
CCOc1ccnc2c(Cl)c(Cl)c3ncccc3c12 | inactive | < 4.00 | 5.70 | inactive | 75 µM | 4.60 | 64 µM | 4.96 | inactive | < 4.60 | 25 µM | > 100 µM
Nc1ccnc2ccc3ncccc3c12 | inactive | < 4.30 | < 4.05 | inactive | 90 µM | 5.05 | 63 µM | < 4.05 | inactive | < 4.00 | > 100 µM | 50 µM
c1cnc2ccc3ncccc3c2c1 | inactive | < 4.21 | < 4.10 | inactive | 80 µM | 4.77 | > 100 µM | < 4.10 | inactive | < 4.00 | > 100 µM | 61 µM
Nc1ccnc2c(Cl)c(Cl)c3ncccc3c12 | inactive | < 5.14 | 5.70 | inactive | 40 µM | ≤ 4.62 | 24 µM | 4.85 | inactive | < 4.96 | 11 µM | 7.2 µM
O=c1cc[nH]c2ccc3ncccc3c12 | inactive | < 4.00 | < 4.00 | inactive | > 100 µM | 4.02 | > 100 µM | < 4.00 | inactive | < 4.18 | 66 µM | > 100 µM
Clc1c(Cl)c2nccc(Cl)c2c2cccnc12 | inactive | < 5.19 | < 4.00 | inactive | > 100 µM | < 4.27 | 54 µM | < 4.00 | inactive | < 4.00 | > 100 µM | 6.4 µM
CCOC(=O)c1c[nH]c2c(Cl)c(Cl)c3ncccc3c2c1=O | inactive | < 4.49 | < 4.05 | inactive | 90 µM | 4.46 | > 100 µM | < 4.05 | inactive | < 4.60 | 25 µM | 32 µM
Clc1c(Cl)c2ncccc2c2cccnc12 | inactive | < 4.62 | 4.96 | inactive | 25 µM | 4.80 | > 100 µM | 5.22 | inactive | < 4.00 | > 100 µM | 24 µM
